A number with no mark means an inactive call. Inconclusive results are not listed. Active and inactive are the calls of the source.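 How the source made its calls, unless noted: active means viability increase at or above a cutoff of the median across tested compounds plus 3 SD (cut at about 8.5% in these data, passing the limit was not always enough); inconclusive means some gains above the cutoff, reason not given; inactive means the rest.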
How the values were obtained:
[1] = S. cerevisiae growth inhibition in permissive medium (OD615), pilot counter-assay for S. cerevisiae lifespan shortening project, permissive growth control (AID 705;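 active means growth inhibition above 25% in both replicates, a cutoff set 3 SD above the mean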); details: OD615, 24 h, at 10 µM, stronger effect = higher value
Procedure, shortened: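 System: Engineered DeaD yeast | Buffer or medium: SC raffinose/galactose permissive medium | Doses: 10 µM single dose, 0.25% DMSO | Times: 24 h exposure, 30 °C | Measured by: OD615 turbidity read | Read-out: Yeast growth inhibition indicated by reduced 24 h OD615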

[2] = S. cerevisiae growth inhibition in restrictive medium, OD615, pilot screen, restrictive growth control, yeast lifespan reduction project (AID 706;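 active means growth inhibition above a set limit, 3 SD over mean compound inhibition, in both replicates, cut at about 43% in these data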;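 further: modified DeaD lifespan yeast strain shifted to restrictive glucose medium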); details: OD615, 48 h, at 10 µM, stronger effect = higher value
Procedure, shortened: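 Assay system: engineered S. cerevisiae DeaD strain; Buffer or medium: CSMM-D glucose medium; Dosing: 10 µM compound, 0.25% DMSO; Times: cell pre-growth 4 h, compound exposure 48 h, 30 °C; Detection: absorbance (optical density) measured at 615 nm.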

[3] = doxorubicin toxicity protection in MRP-1 cells – H69AR cells, CellTiter-Glo, duplicate, MRP-1 activator project, pilot screen (AID 807); details: H69AR viability with doxorubicin, CellTiter-Glo luminescence; at 10 µM; stronger effect = higher value;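 further: compound pretreatment 18-22 h then 72 h combined with doxorubicin; 0% = doxorubicin alone and 100% = vehicle without doxorubicin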
[4] = viability of HCT116 without oncogenic beta-catenin – human colon tumor cells, pilot screen (AID 823;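 active means cell viability at or below a set limit in both duplicate runs, the limit being the all-compound median minus 4 SD, cut at about 23% in these data, passing the limit was not always enough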;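 further: 0% = wells killed by 20 µM Hyamine and 100% = untreated DMSO cell wells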); details: HCT116 beta-catenin knockout viability, CellTiter-Glo, 60 h; at 10 µM; stronger effect = lower value
[5] = viability of PTEN-null HCT116 cells – cell-based, HCT116 clonal line, CellTiter-Glo, pilot screen (AID 824;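 active means viability at or below 27.92% in each of two runs, the all-compound median minus 4 SD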;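 further: 0% = 20 µM Hyamine control and 100% = vehicle cell control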); details: HCT116 PTEN-deleted viability, 60 h, at 10 µM, stronger effect = lower value
[6] = RAM pathway blockade in budding yeast – dse1pr::URA3 reporter, 5-FOA selection, pilot screen (AID 869;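 active means inhibition over a set limit, the all-compound mean plus 3 SD, in both replicate runs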;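 further: 0% = DMSO wells with no growth and 100% = 10 µM 1-NA-PP1 with full growth; RAM network block rescues cells from 5-FOA so hits raise OD615 growth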); details: S. cerevisiae dse1pr::URA3 5-FOA growth, OD615, 2 d; at 10 µM; stronger effect = higher value; strain carries analog-sensitive mutant Cbk1 kinase
[7] = RAM signaling pathway blockade in yeast – S. cerevisiae, Pdr1DBD-CYC8 efflux-inhibited sensitized strain, primary screen (AID 1298;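 active means RAM network inhibition above 8.4% in each of two replicates, 3 SD over the compound average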;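 further: 0% = DMSO untreated cells without growth and 100% = 10 µM 1-NA-PP1 full growth; higher means more yeast growth rescued from 5-FOA killing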); details: S. cerevisiae cbk1-as DSE1-URA3 strain, 5-FOA growth OD615, 2 d; at 50 µM; stronger effect = higher value

| SMILES | growth inhibition [1] [%] | growth inhibition [2] [%] | viability increase [3] [%] | viability [4] | viability [5] | inhibition [6] [%] | RAM network inhibition [7] [%] |
| --- | --- | --- | --- | --- | --- | --- | --- |
| COc1ccc(CCNC(=O)CCNS(=O)(=O)c2cccc3nsnc23)cc1OC | -2.13 | -8.7 | -4.88 | 86.5% | 97.2% | 0.305 | 1.25 |
| CCN1c2ccccc2NC2C1C(C(C)=O)C(=O)N2c1ccc(Cl)cc1 (stereo unspecified) | -2.96 | -9.21 | -5.03 | 84.3% | 72.2% | 1.32 | 5.6 |
| CC(=O)c1ccc(NC(=O)CSc2nc3nc(C)cc(C)n3n2)cc1 | -20.6 | -8.37 | -1.88 | 101% | 93.9% | 2.34 | 2.78 |
| COC(=O)c1ccsc1NC(=O)c1ccc(Cl)s1 | -17.6 | -27.1 | -6.51 | 94.7% | 87.9% | 3.58 | 5.89 |
| CCN=C1SC(CC(=O)NC(N)=O)C(=O)N1CC (stereo unspecified) | -12.5 | -17.8 | 0.51 | 101% | 101% | 1.3 | 1.66 |
| Cc1nc2sc(C(c3cccs3)N3CCN(Cc4ccccc4)CC3)c(O)n2n1 (stereo unspecified) | -7.44 | -19.6 | -1.47 | 101% | 89.8% | -0.06 | 4.97 |
| COCCNC(=O)CN1C(=O)COc2ccc(Cl)cc21 | -4.28 | 6.35 | -1.25 | 111% | 97.9% | 1.12 | 5.23 |
| CC(=O)Oc1cc2c(C(=O)NCc3ccncc3)c(C)oc2c2ccccc12 | -15.1 | -16.8 | -3.14 | 90.9% | 95.8% | 0.64 | 8.02 |
| COc1cc(Br)cc(-c2nc3c(c(=O)[nH]c(=O)n3Cc3ccccc3)n2C)c1O | 3.34 | -0.8 | -1.31 | 89.6% | 87.6% | 2.02 | 3.23 |
| CC(=O)c1ccc(OCC(O)CN2CCCC(C)C2)cc1 (stereo unspecified) | 5.32 | -4.29 | -0.81 | 99.3% | 96.7% | 1.98 | 5.23 |
| Cc1ccccc1-n1c(Cn2c(=O)sc3ccccc32)nnc1SCC(=O)NCC1CCCO1 (stereo unspecified) | -3.68 | -12.2 | 0 | 100% | 97.9% | 0.82 | 3.19 |
| CN1C(=O)/C(=C2\SC(=S)N(C(CCC(=O)O)C(=O)O)C2=O)c2ccccc21 (stereo unspecified) | 2.35 | -1.85 | -2.67 | 107% | 98.8% | 1.11 | 0.96 |
| COCCNc1cc(C)nc2c(-c3ccccc3OC)c(C)nn12 | -1.17 | 4.02 | -2.38 | 97.2% | 94.2% | 1.74 | 0.56 |
| COc1ccc(S(=O)(=O)N2CCC(C(=O)N3CCc4ccccc4C3)CC2)cc1 | 11.1 | -10.1 | -5.43 | 93.5% | 85% | 0.13 | 2.53 |
| c1ccc2c(c1)CCCN2c1nc2ccccc2n2cnnc12 | -6.12 | -9.76 | -6.44 | 91.2% | 83.3% | 1.44 | 4.1 |
| CC(=O)Nc1ccc(S(=O)(=O)Nc2nc(C)cc(-n3nc(C)cc3C)n2)cc1 | -8.39 | -6.55 | -1.84 | 102% | 102% | 1.25 | 2.89 |
| COc1cccc(C2CC(c3ccc(Cl)cc3)Nc3nc(N)nn32)c1 (stereo unspecified) | 4.02 | 11.4 | 3.49 | 91.4% | 83% | 1.92 | 6.11 |
| COc1cc(C(=O)Oc2c(CN3CCOCC3)cc(Cl)c3cccnc23)cc(OC)c1OC | -8.94 | -33.1 | -8.41 | 6.72% (active) | 4.81% (active) | 1.09 | 0.27 |
| CCOC(=O)Cn1c(C(C)=O)nc2ccccc21 | -18.1 | -25.1 | 0.94 | 102% | 94.8% | 0.28 | 0.32 |
| CCC(C)NC(=O)Cn1cc2c(n1)CCC(C)C2 (stereo unspecified) | -6.78 | 6.43 | -1.54 | 103% | 97.3% | 0.14 | 0.42 |
| COc1ccc(-c2cc(C(F)F)n3ncc(C(=O)NCCCN4CCCC4=O)c3n2)cc1 | -3.45 | -7.12 | -4.32 | 78.5% | 73.5% | -0.515 | 3.32 |
| O=C1Nc2ccccc2C(O)(C(=O)NCc2ccco2)N1c1ccccc1 (stereo unspecified) | -5.44 | 1.25 | -1.5 | 108% | 98.7% | 0.96 | 1.15 |
| C=CCNC(=O)c1c(Cl)cccc1Cl | -12.2 | 3.24 | -1.31 | 90.5% | 97.3% | 0.94 | 3.89 |
| CCCc1cc(C(=O)Nc2cc(Br)ccc2O)no1 | -4.99 | -3.92 | -4.83 | 89% | 88.1% | 2.76 | 5.97 |

| SMILES | growth inhibition [1] [%] | growth inhibition [2] [%] | viability increase [3] [%] | viability [4] | viability [5] | inhibition [6] [%] | RAM network inhibition [7] [%] |
| --- | --- | --- | --- | --- | --- | --- | --- |
| CCOC(=O)CSc1ccc2nnc(-c3ccccc3)n2n1 | -8.02 | -9.2 | -0.81 | 108% | 93.5% | 1.15 | 0.11 |
| COc1cc(C(=O)NCCc2cn3ccccc3n2)cc(OC)c1OC | -9.42 | -6.93 | -2.78 | 98.4% | 95.9% | 2.1 | 2.62 |
| CC1CCN(C(=O)CN2C(=O)C(=O)c3ccccc32)CC1 | 3.92 | -0.215 | -5.16 | 100% | 97.1% | 1.33 | 3.27 |
| CN(C)S(=O)(=O)c1ccc2c(c1)c(=O)c(C(=O)N1CCOCC1)cn2C | -8.25 | 2.44 | 0.13 | 103% | 89.4% | 1.79 | -0.67 |
| CN1CCN(CCCNC(=O)c2cn(C)c3ccc(S(=O)(=O)N(C)C)cc3c2=O)CC1 | -0.94 | 2.12 | -0.23 | 103% | 103% | -0.355 | 5.1 |
| CCC(=O)c1ccc(OCC(O)CN2C(=O)NC(C)(C)C2=O)cc1 (stereo unspecified) | -3.58 | -3.1 | -0.53 | 100% | 92.8% | 1.6 | 1.09 |
| NC(=O)CSc1oc(-c2ccc(F)cc2)nc1S(=O)(=O)c1ccccc1 | -6.54 | -10.7 | -4.42 | 92.7% | 87.8% | 0.73 | 1.45 |
| COc1cccc(-c2nn(C)c3sc(C(=O)N4CCOCC4)cc23)c1 | 6.62 | 9.91 | -2.47 | 97.5% | 94.9% | 1.45 | 5.9 |
| CN(C)S(=O)(=O)c1ccc(-c2ccccc2)cc1 | -6.75 | -4.33 | 0.02 | 91.9% | 90.6% | 0.455 | 8.77 |
| O=C(COC(=O)c1ccc(Br)c(S(=O)(=O)N2CCOCC2)c1)NCC1CCCO1 (stereo unspecified) | -1.59 | -5.15 | -2.27 | 100% | 101% | 3.08 | 4.66 |
| COc1ccc(CSc2nnnn2Cc2ccccc2)cc1OC | 0.115 | 1.64 | -0.65 | 87.3% | 84.4% | 0.785 | 1.87 |
| Cc1nnc(Nc2ccc3c(c2)OCO3)c2ccccc12 | -10.6 | -15.2 | -3.25 | 92% | 91.7% | 0.365 | 4.96 |
| Cc1onc(-c2ccccc2Cl)c1C(=O)NC1CCS(=O)(=O)C1 (stereo unspecified) | -10 | 1.32 | 1.32 | 103% | 106% | 2.96 | 3.02 |
| CCOC(=O)c1c(C2CCN(C(=O)OCC)CC2)nc2ccccn12 | -9.71 | -12.6 | -1.79 | 95.4% | 88.7% | 2.99 | 2.43 |
| CCOC(=O)c1ccc(NC(=O)NS(=O)(=O)c2ccc(C)cc2)cc1 | -7.83 | -3.95 | -1.46 | 105% | 94% | 3.13 | 6.08 |
| Cc1cc2oc(C(=O)Nc3cccnc3)c(C)c2cc1C | 7.22 | 6.46 | -1.32 | 90.1% | 87% | 0.52 | 1.77 |
| CC(C)COC(=O)c1cc(=O)[nH]c2ccccc12 | -4.92 | -14.4 | -2.47 | 87.4% | 84.1% | 0.855 | 0.1 |
| COc1cc(C(=O)NCC(c2cccnc2)N2CCN(c3ccccc3)CC2)cc(OC)c1OC (stereo unspecified) | -6.31 | -10.5 | -4.26 | 98.4% | 92.5% | 2.09 | 2.64 |
| CC(C)c1nnc(NC(=O)CN2C(=O)c3ccccc3C2=O)s1 | -5.71 | -6.92 | -1.95 | 96.3% | 89.1% | 1.61 | 3.84 |
| O=C(c1ccc(NC2=NC3CS(=O)(=O)CC3S2)cc1)N1CCN(C(=O)c2ccco2)CC1 (stereo unspecified) | -12.1 | -8.33 | 0.69 | 104% | 98.3% | 2.96 | 4.06 |
| Cc1ccnc(SCCn2c(N3CCN(c4ccccc4)CC3)nc3c2c(=O)[nH]c(=O)n3C)n1 | -8.81 | 5.83 | -3.59 | 89.4% | 76.8% | 2.09 | 4.01 |
| CCOC(=O)c1[nH]c2cc(OC)c(OC)cc2c1NC(=O)c1ccc2c(c1)OCO2 | -7.63 | -10.9 | -1.41 | 102% | 101% | 2.13 | 7.33 |
| Cc1ccc(-c2nc(CS(=O)CC(=O)NCCCN3CC(C)CC(C)C3)c(C)o2)cc1 (stereo unspecified) | -14.2 | -13.2 | -4.27 | 77.5% | 79.1% | 0.255 | 2.65 |
| Cc1ccc(N(C(C)C(=O)O)S(=O)(=O)c2c(C)[nH]c(=O)[nH]c2=O)cc1 (stereo unspecified) | 1.15 | 11.8 | -0.92 | 102% | 94.5% | 0.555 | -0.47 |

Source: PubChem BioAssay
